In brackets after ≈: the same amount, converted by molar mass. Where two headings read alike, the source gives them in different places.
What was measured:
IMP-1 [1] = biological target: T1, IMP-1 (Serratia marcescens, UniProt P52699); details: CAZ hydrolysis by IMP-1; cited from earlier work
NDM-5 [2] = biological target: T2, NDM-5 (Klebsiella pneumoniae, UniProt C7C422, M154L/V88L); details: CAZ hydrolysis by NDM-5; cited from earlier work
IMP-1 [3] = biological target: T1, IMP-1; test: Steady-state hydrolysis kinetics and UV difference spectra with purified IMP-1; type: biochemical; details: for hydrolysis monitored by UV difference spectroscopy: IMP-1, 200 : 1 S : E ratio, 220 nm to 300 nm
VIM-2 [4] = biological target: T3, VIM-2 (Escherichia coli, UniProt Q5U7L7); details: CAZ hydrolysis by VIM-2, cited from earlier work
NDM-1 [5] = biological target: T4, NDM-1 (Klebsiella pneumoniae, UniProt C7C422); test: Steady-state hydrolysis kinetics and UV difference spectra with purified NDM-1; type: biochemical; details: for hydrolysis monitored by UV difference spectroscopy: NDM-1, 200 : 1 S : E ratio, 220 nm to 300 nm; for K M: substrate hydrolysis by NDM-1, 30 °C, 10 mM HEPES, 200 mM NaCl pH 7.5, 20 μM ZnSO4
VIM-2 [6] = biological target: T3, VIM-2; test: Steady-state hydrolysis kinetics and UV difference spectra with purified VIM-2; details: for hydrolysis monitored by UV difference spectroscopy: VIM-2, 200 : 1 S : E ratio, 220 nm to 300 nm
[7] = tested on: E. coli DH10B cells harboring the pMBLe blaIMP-1 plasmid; test: Broth microdilution MIC in ID-CAMHB, E. coli producing IMP-1; type: cell-based; details: Escherichia coli, higher levels of IMP-1 (IPTG-induced)
How it was run: (§1)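 Broth microdilution per CLSI in iron-depleted cation-adjusted Mueller–Hinton broth. DH10B carries the MBL gene on pMBLe with its native signal peptide under an IPTG-inducible promoter; inoculum in broth with 0–200 μM IPTG, final 5 × 10^5 CFU mL−1. Incubation 37 °C, 18 h; mode of three independent experiments. Enzyme levels by anti-strep-tag II immunoblot of drug-free growth wells, DnaK loading control.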

NDM-5 [8] = biological target: T2, NDM-5; test: Steady-state hydrolysis kinetics with purified NDM-5; type: biochemical; details: FDC hydrolysis by NDM-5, 30 °C, pH 7.5
How it was run: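 Purified enzyme in 10 mM HEPES, 200 mM NaCl pH 7.5 with 20 μM ZnSO4, at 30 °C. Initial velocities of substrate hydrolysis followed at 259 nm, Δε259 = −9430 M−1 cm−1, 0.1 cm path cuvette. kcat and KM derived from these initial-rate measurements.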

VIM-2 [9] = biological target: T3, VIM-2; test: Inhibition of nitrocefin hydrolysis by VIM-2; type: biochemical; details: 2 nM VIM-2, 5 min preincubation at 30 °C, 50 μM nitrocefin
How it was run: (§2)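 Recombinant MBL lacking its signal peptide, made in E. coli BL21(DE3) as His-tagged protein, Ni-affinity purified and TEV-cleaved (>95% pure). 2 nM enzyme preincubated 5 min at 30 °C with varied test compound, or its NDM-1 hydrolysis product, or none. Buffer: 10 mM HEPES, 200 mM NaCl pH 7.5, 20 μM ZnSO4. Nitrocefin 50 μM final; initial rates at 495 nm over 300 s. IC50 curves fitted; triplicate.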

IMP-1 [10] = biological target: T1, IMP-1; test: Inhibition of nitrocefin hydrolysis by IMP-1; type: biochemical; details: 2 nM IMP-1, 5 min preincubation at 30 °C, 50 μM nitrocefin
How it was run: as §2

E. coli (blaNDM-5) = details: clinical E. coli before ten-fold increase in blaNDM-5 copy number; cited from earlier work
[11] = tested on: E. coli DH10B cells harboring the pMBLe blaNDM-1 plasmid; test: Broth microdilution MIC in ID-CAMHB, E. coli producing NDM-1; type: cell-based
How it was run: as §1

NDM-1 [12] = biological target: T4, NDM-1; test: Inhibition of nitrocefin hydrolysis by NDM-1; type: biochemical; details: 2 nM NDM-1, 5 min preincubation at 30 °C, 50 μM nitrocefin
How it was run: as §2

## CC(C)(O/N=C(\C(=O)N[C@@H]1C(=O)N2C(C(=O)[O-])=C(C[n+]3ccccc3)CS[C@H]12)c1csc(N)n1)C(=O)O [CAZ, ceftazidime]
IMP-1 [1]
  K M: 44 ± 3 µM
  k cat: 8 ± 1 s⁻¹
  k cat /K M: 180000 M⁻¹ s⁻¹
NDM-5 [2]
  K M: 86 ± 11 µM
  k cat: 15 s⁻¹
  k cat /K M: 180000 M⁻¹ s⁻¹
IMP-1 [3]
  hydrolysis monitored by UV difference spectroscopy: can turnover
VIM-2 [4]
  k cat /K M: 50000 M⁻¹ s⁻¹
VIM-2 [4]; standard deviations <10%
  K M: 72 µM
  k cat: 3.6 s⁻¹
NDM-1 [5]
  hydrolysis monitored by UV difference spectroscopy: can turnover
  K M: 45 ± 12 µM
VIM-2 [6]
  hydrolysis monitored by UV difference spectroscopy: can turnover

## CC(C)(O/N=C(\C(=O)N[C@@H]1C(=O)N2C(C(=O)[O-])=C(C[N+]3(CCNC(=O)c4ccc(O)c(O)c4Cl)CCCC3)CS[C@H]12)c1csc(N)n1)C(=O)O [FDC, cefiderocol]
[7]
  MIC: 0.06 µg/mL (≈ 0.0798 µM)
NDM-5 [8]
  K M: 405 ± 40 µM
  k cat: 75 ± 3 s⁻¹
VIM-2 [9]
  inhibition of nitrocefin hydrolysis activity: inhibited
IMP-1 [10]
  inhibition of nitrocefin hydrolysis activity: inhibited
E. coli (blaNDM-5)
  MIC: 2 µg/mL (≈ 2.66 µM)
IMP-1 [3]; FDC hydrolysis by IMP-1, 30 °C, pH 7.5
  K M: 300 ± 120 µM
IMP-1 [3]
  hydrolysis monitored by UV difference spectroscopy: negligible activity
[11]; E. coli laboratory strain, NDM-1 overproduction vs basal level
  increase in MIC values: 16 fold
[11]; Escherichia coli, ID-CAMHB, higher levels of NDM-1 (IPTG-induced)
  MIC: 0.5 µg/mL (≈ 0.665 µM)
NDM-1 [12]
  inhibition of nitrocefin hydrolysis activity: largely unperturbed
NDM-1 [5]
  hydrolysis monitored by UV difference spectroscopy: efficiently hydrolyzes
  K M: 443 ± 59 µM
VIM-2 [6]; FDC hydrolysis by VIM-2, 30 °C, pH 7.5
  K M: 250 ± 80 µM
VIM-2 [6]
  hydrolysis monitored by UV difference spectroscopy: negligible activity
